Reference: ChEMBL document CHEMBL1132437, “Synthesis and antimicrobial activity of 4H-4-oxoquinolizine derivatives: consequences of structural modification at the C-8 position” (1999)
≈ marks a conversion by molar mass, not a printed value.

How the values were obtained:
Burkholderia cepacia = test: In vitro antibacterial activity against gram negative Pseudomonas cepacia 2961; assay type: functional
Procedure, shortened: (§1)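 Agar dilution MIC determination following the National Committee for Clinical Laboratory Standards recommendations.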

Pseudomonas aeruginosa [1] = test: In vitro antibacterial activity against gram negative P. aeruginosa DPHP 5263; assay type: functional; procedure, shortened: as §1
Staphylococcus aureus [2] = test: In vivo efficacy against Staphylococcus aureus NCTC 10649M in mouse; assay type: functional
Procedure, shortened: (§2)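 Mouse protection model: mice infected intravenously with 100-fold LD50 of the organism. Compound given by subcutaneous injection or oral gavage at 1 and 5 h after infection, over a dose range. Deaths tracked for 7 days post-inoculation. ED50 is the dose giving 50% survival of treated mice over the trial.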

Streptococcus pyogenes = test: In vitro antibacterial activity against gram positive Streptococcus pyogenes 930; assay type: functional; procedure, shortened: as §1
Escherichia coli [3] = test: In vivo efficacy against Escherichia coli JUHL in mouse protection test after subcutaneous administration; assay type: functional; details: Escherichia coli, sc; read-out: ED50; procedure, shortened: as §2
Pseudomonas aeruginosa [4] = test: In vivo efficacy against Pseudomonas aeruginosa 5007 in mouse protection test after administration by oral gavage; assay type: functional; details: Pseudomonas aeruginosa, po; read-out: ED50; procedure, shortened: as §2
Pseudomonas aeruginosa [5] = test: In vitro antibacterial activity against Gram-negative Pseudomonas aeruginosa 5007; assay type: functional; procedure, shortened: as §1
Pseudomonas aeruginosa [6] = test: In vivo efficacy against Pseudomonas aeruginosa 5007 in mouse protection test after subcutaneous administration; assay type: functional; details: Pseudomonas aeruginosa, sc; read-out: ED50; procedure, shortened: as §2
Staphylococcus aureus [7] = test: In vivo efficacy against Staphylococcus aureus NCTC 10649M in mouse protection test after p.o. administration.; assay type: functional; details: Staphylococcus aureus, po; read-out: ED50; procedure, shortened: as §2
Escherichia coli [8] = test: In vivo efficacy against Escherichia coli JUHL in mouse protection test after p.o. administration.; assay type: functional; details: Escherichia coli, po; read-out: ED50; procedure, shortened: as §2
Staphylococcus aureus [9] = test: In vitro antibacterial activity against gram-positive Staphylococcus aureus NCTC 10649M; assay type: functional; procedure, shortened: as §1
Escherichia coli [10] = test: In vitro antibacterial activity against gram negative Escherichia coli KNK 437; assay type: functional; procedure, shortened: as §1
Staphylococcus aureus [11] = test: In vitro antibacterial activity against gram-positive Staphylococcus aureus 1775; assay type: functional; procedure, shortened: as §1
Enterococcus faecium = test: In vitro antibacterial activity against gram-positive Enterococcus faecium ATCC 8043; assay type: functional; procedure, shortened: as §1
Streptococcus pneumoniae = test: In vivo efficacy against Streptococcus pneumoniae ATCC 6303 in mouse protection test after s.c. administration.; assay type: functional; details: Streptococcus pneumoniae, sc; read-out: ED50; procedure, shortened: as §2
Mus musculus [12] = test: In vivo efficacy against Streptococcus pneumoniae ATCC 6303 in mouse protection test after administration by oral gavage; assay type: functional; procedure, shortened: as §2
Mus musculus [13] = test: In vivo efficacy against Staphylococcus aureus NCTC 10649M in mouse protection test
Mus musculus [14] = test: IIn vivo efficacy against Escherichia coli JUHL in mouse protection test after administration by oral gavage; assay type: functional; procedure, shortened: as §2
Pseudomonas aeruginosa [15] = test: Not Plasmodium species; assay type: functional
[16] = Burkholderia cepacia, read-out: MIC
[17] = Pseudomonas aeruginosa, DPHP 5263, read-out: MIC
[18] = Staphylococcus aureus, read-out: ED50
[19] = Streptococcus pyogenes, read-out: MIC
[20] = Pseudomonas aeruginosa, read-out: MIC
[21] = Staphylococcus aureus, NCTC 10649, read-out: MIC
[22] = Escherichia coli, read-out: MIC
[23] = Staphylococcus aureus, read-out: MIC
[24] = Enterococcus faecium, ATCC 8043, read-out: MIC

Row | Structure (SMILES) | MIC (Burkholderia cepacia; [16]) [µg/mL] | MIC (Pseudomonas aeruginosa [1]; [17]) [µg/mL] | ED50 (Staphylococcus aureus [2]; [18]) [mg/kg] | MIC (Streptococcus pyogenes; [19]) [µg/mL] | ED50 (Escherichia coli [3]) [mg/kg] | ED50 (Pseudomonas aeruginosa [4]) [mg/kg] | MIC (Pseudomonas aeruginosa [5]; [20]) [µg/mL] | ED50 (Pseudomonas aeruginosa [6]) [mg/kg] | ED50 (Staphylococcus aureus [7]) [mg/kg] | ED50 (Escherichia coli [8]) [mg/kg] | MIC (Staphylococcus aureus [9]; [21]) [µg/mL] | MIC (Escherichia coli [10]; [22]) [µg/mL] | MIC (Staphylococcus aureus [11]; [23]) [µg/mL] | MIC (Enterococcus faecium; [24]) [µg/mL] | ED50 (Streptococcus pneumoniae) [mg/kg] | ED50 (Mus musculus [12]) [mg/kg] | ED50 (Mus musculus [13]) [mg/kg] | also measured
1 | Cc1c(N2C[C@H](C3CC3)[C@@H](N)C2)c(F)cn2c(=O)c(C(=O)O)cc(C3CC3)c12 | 1.56 (≈ 4.05 µM) | 12.5 (≈ 32.4 µM) | 3 | 0.1 (≈ 0.259 µM) | 1.2 | > 50 | 0.39 (≈ 1.01 µM) | > 32 | 11.2 | > 10 | 0.02 (≈ 0.0519 µM) | 0.2 (≈ 0.519 µM) | 0.78 (≈ 2.02 µM) | 0.1 (≈ 0.259 µM) | > 8 | > 50 |  | 
2 | Cc1c(N2CC[C@@H]3[C@H](N)[C@@H]3C2)c(F)cn2c(=O)c(C(=O)O)cc(C3CC3)c12 | 3.1 (≈ 8.35 µM) | 6.2 (≈ 16.7 µM) |  | 0.05 (≈ 0.135 µM) | 0.9 |  | 0.39 (≈ 1.05 µM) |  | 4.1 | 5 | 0.02 (≈ 0.0538 µM) | 0.2 (≈ 0.538 µM) | 1.56 (≈ 4.2 µM) | 0.05 (≈ 0.135 µM) |  |  | 1.2 | 
3 | Cc1c(N2CCC[C@@H](NC3CC3)C2)c(F)cn2c(=O)c(C(=O)O)cc(C3CC3)c12 | 6.2 (≈ 15.5 µM) | 25 (≈ 62.6 µM) | 1.8 | 0.02 (≈ 0.0501 µM) |  |  | 0.78 (≈ 1.95 µM) | > 32 |  |  | 0.01 (≈ 0.025 µM) | 0.1 (≈ 0.25 µM) | 3.1 (≈ 7.76 µM) | 0.05 (≈ 0.125 µM) | > 16 |  |  | 
4 | Cc1c(N2C[C@@H](N)[C@H](C3CC3)C2)c(F)cn2c(=O)c(C(=O)O)cc(C3CC3)c12 (stereo in doubt) |  |  |  |  | 3.4 | > 50 |  | > 32 | 10.9 | 10 |  |  |  |  | 8 | 25 | 1.5 | MIC (Burkholderia cepacia): 1.56 µg/mL (≈ 4.05 µM); MIC (Pseudomonas aeruginosa [1]): 3.1 µg/mL (≈ 8.04 µM); MIC (Streptococcus pyogenes): 0.05 µg/mL (≈ 0.13 µM); MIC (Pseudomonas aeruginosa [5]): 0.39 µg/mL (≈ 1.01 µM); MIC (Staphylococcus aureus [9]): 0.05 µg/mL (≈ 0.13 µM); MIC (Escherichia coli [10]): 0.2 µg/mL (≈ 0.519 µM); MIC (Staphylococcus aureus [11]): 0.78 µg/mL (≈ 2.02 µM); MIC (Enterococcus faecium): 0.1 µg/mL (≈ 0.259 µM)
5 | Cc1c(N2C[C@@H]3OCCN[C@@H]3C2)c(F)cn2c(=O)c(C(=O)O)cc(C3CC3)c12 | 6.2 (≈ 16 µM) | 100 (≈ 258 µM) | 2.7 | 0.1 (≈ 0.258 µM) | > 5 |  | 1.56 (≈ 4.03 µM) |  |  |  | 0.002 (≈ 0.00516 µM) | 0.78 (≈ 2.01 µM) | 0.78 (≈ 2.01 µM) | 0.1 (≈ 0.258 µM) |  |  |  | ED50 (Staphylococcus aureus [2]): 4.8 mg/kg; ED50 (Mus musculus [14]): > 20 mg/kg
6 | Cc1c(N2CCCC2)c(F)cn2c(=O)c(C(=O)O)cc(C3CC3)c12 | 0.78 (≈ 2.36 µM) | > 100 | > 12 | 0.2 (≈ 0.605 µM) | > 50 |  |  |  |  |  | 0.02 (≈ 0.0605 µM) | 0.39 (≈ 1.18 µM) | 0.78 (≈ 2.36 µM) | 0.2 (≈ 0.605 µM) |  |  |  | MIC (Pseudomonas aeruginosa [15]): 0.78 µg/mL (≈ 2.36 µM)
7 | Cc1c(N2CC[C@@H](NCCF)C2)c(F)cn2c(=O)c(C(=O)O)cc(C3CC3)c12 | 1.56 (≈ 3.99 µM) | 25 (≈ 63.9 µM) |  | 0.05 (≈ 0.128 µM) | 4.4 | > 50 | 1.56 (≈ 3.99 µM) | > 32 | 9.6 | 34.1 | 0.02 (≈ 0.0511 µM) | 1.56 (≈ 3.99 µM) | 0.39 (≈ 0.996 µM) | 0.1 (≈ 0.255 µM) | 8 | 30.7 | 2.1 | 
8 | Cc1c(N2CCCO2)c(F)cn2c(=O)c(C(=O)O)cc(C3CC3)c12 | 6.2 (≈ 18.7 µM) | > 100 | > 12 | 6.2 (≈ 18.7 µM) | > 5 |  | 6.2 (≈ 18.7 µM) |  |  |  | 0.78 (≈ 2.35 µM) | 6.2 (≈ 18.7 µM) | > 100 | 3.1 (≈ 9.33 µM) |  |  |  | 
9 | Cc1c(N2CCCC(NC3CC3)C2)c(F)cn2c(=O)c(C(=O)O)cc(C3CC3)c12 (centres undefined) | 3.1 (≈ 7.76 µM) | 25 (≈ 62.6 µM) |  | 0.05 (≈ 0.125 µM) | 2.8 | > 50 | 0.39 (≈ 0.976 µM) | > 32 | 2.1 | 8 | 0.01 (≈ 0.025 µM) | 0.2 (≈ 0.501 µM) | 1.56 (≈ 3.91 µM) | 0.05 (≈ 0.125 µM) | 1 | 2.5 | 0.4 | 
